# Measurements gathered from unrelated publications.
# Each line is one published result; the experiments were not run side by side.
# Target: Dual specificity mitogen-activated protein kinase kinase 7 (MAP2K7, Homo sapiens, UniProt O14733)
# Sequence (O14733 1-419, as in one of the studies): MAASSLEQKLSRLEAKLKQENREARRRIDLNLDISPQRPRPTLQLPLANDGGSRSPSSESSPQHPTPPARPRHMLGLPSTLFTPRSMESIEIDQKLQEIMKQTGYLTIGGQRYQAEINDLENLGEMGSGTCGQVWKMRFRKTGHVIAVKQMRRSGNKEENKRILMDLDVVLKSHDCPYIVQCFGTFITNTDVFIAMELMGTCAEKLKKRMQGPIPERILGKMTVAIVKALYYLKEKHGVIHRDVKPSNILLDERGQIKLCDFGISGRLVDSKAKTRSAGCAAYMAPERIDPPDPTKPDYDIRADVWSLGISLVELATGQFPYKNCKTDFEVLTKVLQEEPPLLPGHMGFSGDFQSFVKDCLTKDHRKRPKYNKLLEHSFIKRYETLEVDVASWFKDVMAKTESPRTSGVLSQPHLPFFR
SMILES,observed,mode,technique,tested at,endpoint,result
O=C(Nc1cnn(-c2csc(C(=O)NC3COC3)c2)c1)Nc1c(F)cccc1Cl,enzyme activity,inhibitor,,5 µM,remaining activity,135%
F[C@@H]1CCN(c2nccc(-c3cnn4ncccc34)n2)C1,binding,,,1 µM,remaining binding,100%
Nc1ncnc2occ(-c3ccc(NC(=O)Nc4cc(C(F)(F)F)ccc4F)cc3)c12,cell-free assay,inhibitor,,20 µM,remaining signal,2.9%
C[C@H](NC(=O)c1cnc2n1[C@](C)(Cc1ccc(C#N)cc1)C(=O)N2c1cc(Cl)c(F)c(Cl)c1)C(=O)NC1(c2ccccn2)CC1,cell-free assay,,competition with immobilised ligand,1 µM,remaining binding,100%
CCN(CC)CCNC(=O)c1c(C)[nH]c(/C=C2\C(=O)Nc3ccc(F)cc32)c1C,enzyme activity,inhibitor,,10 µM,inhibition,31%
Cc1cc(NC(=O)c2cccc(S(F)(F)(F)(F)F)c2)cc(-n2ccn3nc(-c4cccnc4)cc23)c1,cell-free assay,,competition with immobilised ligand,1 µM,remaining binding,89.7%
CC(C)(C)c1nc2c(s1)c1nc(N)ncc1c1ccc(NS(=O)(=O)c3c(F)cccc3F)c(F)c12,enzyme activity,inhibitor,radiometric,1 µM,remaining activity,83%
CNC(=O)c1cc(Oc2ccc(NC(=O)Nc3ccc(Cl)c(C(F)(F)F)c3)cc2)ccn1,enzyme activity,inhibitor,,10 µM,inhibition,40%
Cc1sc(C(=O)NC2COC2)cc1-n1cc(NC(=O)Nc2c(F)cccc2Cl)cn1,enzyme activity,inhibitor,,10 µM,remaining activity,120%
Cc1ccc(C(=O)Nc2ccc(CN3CCN(C)CC3)c(C(F)(F)F)c2)cc1C#Cc1cnc2cccnn12,enzyme activity,inhibitor,,23.5 nM,remaining activity,75%
CC(C)(C)c1nc(-c2cccc(NS(=O)(=O)c3c(F)cccc3F)c2F)c(-c2ccnc(N)n2)s1,enzyme activity,inhibitor,radiometric,1 µM,remaining activity,78%
N[C@@H]1CCN(c2nccc(-c3cnn4ncccc34)n2)C1,binding,,,1 µM,remaining binding,100%
